# Experimental data reported in article PMC5604209 (Journal of Cancer, 2017).
# Columns and labels:
# phosphorylation of Crkl = test: Western blot, K562 and KU812 cells; assay type: cell-based, human; settings: 100 nM, 1 hour
# Procedure, shortened: (§1)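 K562 or KU812 cells (1×10⁶ per well) were plated overnight at 37 °C, 5% CO2. They were treated 1 h with a concentration series, or with 100 nM for 0–24 h; 0.1% DMSO served as control. BCA-normalized lysates were run on 10% SDS-PAGE and transferred to PVDF. Blots were blocked in TBS-0.1% Tween-20 with 5% BSA, then probed with phospho-specific primaries (2 h RT or 4 °C overnight) and HRP anti-rabbit (1 h RT). Detection was by ECL.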
# [1] = tested on: phosphorylation of Bcr-Abl and ERK1/2; test: PK/PD in K562 xenograft model: Western blot of tumor samples; assay type: in vivo, nude mice; settings: single oral dose 15 mg/kg, 2 hours
# Procedure, shortened: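 K562 xenografts in nude mice were given a single oral dose of test compound (5 or 15 mg/kg). Tumors were harvested 2 h later, and lysates were probed by Western blot with antibodies to phospho-Bcr-Abl and phospho-ERK1/2.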
# EGFR = EGFR (Homo sapiens, UniProt P00533); test: Kinase enzyme assay; assay type: biochemical
# SMMC-7721 = test: Cell proliferation assay; assay type: cell-based; settings: Homo sapiens, SMMC-7721, 72 h, read-out: Cell growth inhibition IC50
# Procedure, shortened: (§2)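 Cells were grown in DMEM or RPMI-1640 with 10% FBS and penicillin/streptomycin at 37 °C, 5% CO2. PBMC were isolated on Ficoll-Paque, and Ba/F3 Bcr-Abl lines were stably transfected. Cells were seeded at low density. DMSO stocks were 3-fold diluted from 10 mM to 0.3 nM, then into serum-free medium before addition. After 72 h, CellTiter-Glo (adherent; RT 10 min) or CellTiter-Blue (suspension; 4 h) was read. IC50 is the mean of three independent duplicate experiments.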
# MV-4-11 = test: Cell proliferation assay; assay type: cell-based; settings: read-out: Cell growth inhibition IC50; MV-4-11, acute myeloid leukemia, 72 hours
# Procedure, shortened: as §2
# HL-60 = test: Cell proliferation assay; assay type: cell-based; settings: Homo sapiens, HL-60, 72 h, read-out: Cell growth inhibition IC50
# Procedure, shortened: as §2
# K562 xenograft = test: K562 tumor xenograft in nude mice; assay type: in vivo; settings: for tumor growth inhibition: p < 0.05
# Procedure, shortened: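 Female athymic nude mice (5–6 weeks) were implanted subcutaneously in the right flank with K562 cells in 100 µL serum-free medium. Once tumors reached about 150–300 mm³, mice were randomized (10 per group) to vehicle or test compound at 5, 15 or 45 mg/kg by daily oral gavage. Caliper volume (w²×l)/2 and body weight were recorded every 2–3 days. TGI was taken versus vehicle, with t-test.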
# [2] = Pharmacokinetic studies in rats; assay type: in vivo; settings: female, SD, rat, serum, po, 5 mg/kg
# Procedure, shortened: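 Female SD rats (5–6 weeks) received a single 5 mg/kg oral dose. Blood was sampled serially from 2 min to 24 h, and serum was separated by centrifugation and stored at −80 °C. Serum levels were measured by LC-MS/MS, and T1/2, Tmax, Cmax and AUC0-INF were derived.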
# c-Kit = c-Kit (Homo sapiens, UniProt P10721); test: HTRF kinase enzyme assay; assay type: biochemical
# Procedure, shortened: (§3)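 Recombinant kinases were assayed by HTRF KinEASE-TK in 50 mM HEPES pH 7.0, 0.1 mM Na3VO4, 0.01% BSA, 5 mM MgCl2, 1 mM DTT. Compound was made as an 11-point 3-fold series from a 1 mM DMSO stock and mixed with kinase for 5 min. […] Anti-TK cryptate plus streptavidin-XL665 was added for 1 h at 23 °C before TR-FRET read-out. IC50 is the mean of three independent duplicate runs.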
# Ba/F3-Bcr-abl^T315I = test: Cell proliferation assay; assay type: cell-based, murine; settings: Mus musculus, 72 h, read-out: Cell growth inhibition IC50
# Procedure, shortened: as §2
# Ba/F3-Bcr-abl^WT = test: Cell proliferation assay; assay type: cell-based, murine; settings: Mus musculus, 72 h, read-out: Cell growth inhibition IC50
# Procedure, shortened: as §2
# PDGFRβ = PDGFRβ (Homo sapiens, UniProt P09619); test: HTRF kinase enzyme assay; assay type: biochemical
# Procedure, shortened: as §3
# MKN-45 = test: Cell proliferation assay; assay type: cell-based; settings: Homo sapiens, MKN-45, 72 h, read-out: Cell growth inhibition IC50
# Procedure, shortened: as §2
# Human PBMC = test: Cell proliferation assay; assay type: cell-based; settings: read-out: Cell growth inhibition IC50, human lymphocyte, 72 hours
# Procedure, shortened: as §2
# VEGFR2 = VEGFR2 (Homo sapiens, UniProt P35968); test: HTRF kinase enzyme assay; assay type: biochemical
# Procedure, shortened: as §3
# Abl enzyme [3] = molecular target: T1, Abl enzyme (Homo sapiens, UniProt P00519); test: Kinetic mechanism of inhibition versus ATP; assay type: biochemical
# Abl (T315I) = Abl (T315I) (Homo sapiens, UniProt P00519, T315I); test: HTRF kinase enzyme assay; assay type: biochemical
# Kasumi-1 = test: Cell proliferation assay; assay type: cell-based; settings: Homo sapiens, Kasumi 1, 72 h, read-out: Cell growth inhibition IC50
# Procedure, shortened: as §2
# K562 cells [4] = test: Cell cycle by propidium; assay type: cell-based, human; settings: 1 nM, 24 hours
# Procedure, shortened: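 After 24 h exposure of K562 cells to test compound or DMSO, cells were washed in cold PBS and fixed overnight in ice-cold 70% ethanol. They were stained 1 h at 37 °C in PBS with 0.25 mg/mL RNase and 0.025 mg/mL propidium iodide. Cells were read on a Guava flow cytometer, and G1, S and G2/M fractions were quantified.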
# Abl enzyme [5] = molecular target: T1, Abl enzyme; test: Time-dependent inhibition and reversibility; assay type: biochemical
# K562 cells [6] = test: Apoptosis by Annexin V / 7-AAD flow cytometry; assay type: cell-based, human; settings: 10 μM, 24 hours
# Procedure, shortened: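 K562 cells treated 24 h at 37 °C with test compound (0.1, 1.0 or 10 μM) or 0.1% DMSO. Cells were washed twice in PBS and resuspended in binding buffer with PE-Annexin V and 7-AAD for 15 min at RT in the dark. They were then diluted in binding buffer and read on a Guava flow cytometer. Early and late apoptotic fractions were scored.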
# Abl (WT) = Abl (WT) (Homo sapiens, UniProt P00519); test: HTRF kinase enzyme assay; assay type: biochemical
# Procedure, shortened: as §3
# KU812 xenograft = test: KU812 tumor xenograft in nude mice; assay type: in vivo; settings: 30 mg/kg QD; for treated mice with complete tumor regression: p < 0.01
# [7] = molecular target: phosphorylation of Bcr-Abl (Homo sapiens, UniProt P00519+P11274); test: Western blot, K562 and KU812 cells; assay type: cell-based; settings: for phosphorylation of Bcr-Abl kinase: 1 hour
# Procedure, shortened: as §1
# [8] = tested on: liver CYP450 enzymes (all tested enzymes); test: Liver CYP450 enzyme inhibition; assay type: in vitro ADME
# [9] = tested on: phosphorylated ERK1/2 and STAT5; test: Western blot, K562 and KU812 cells; assay type: cell-based, human
# Procedure, shortened: as §1
# PC-3 = test: Cell proliferation assay; assay type: cell-based; settings: Homo sapiens, PC-3, 72 h, read-out: Cell growth inhibition IC50
# Procedure, shortened: as §2
# [10] = PK/PD in K562 xenograft model: compound concentration in tumor; assay type: in vivo, nude mice; settings: nude, mouse, tumor tissue, po, 15 mg/kg
# Procedure, shortened: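 In nude mice bearing K562 xenografts, tumor tissue was collected 2 h after one oral dose (5 or 15 mg/kg) of test compound. Compound concentration in tumor samples was quantified by LC-MS/MS.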
# Sequence of VEGFR2 (P35968 20-1356): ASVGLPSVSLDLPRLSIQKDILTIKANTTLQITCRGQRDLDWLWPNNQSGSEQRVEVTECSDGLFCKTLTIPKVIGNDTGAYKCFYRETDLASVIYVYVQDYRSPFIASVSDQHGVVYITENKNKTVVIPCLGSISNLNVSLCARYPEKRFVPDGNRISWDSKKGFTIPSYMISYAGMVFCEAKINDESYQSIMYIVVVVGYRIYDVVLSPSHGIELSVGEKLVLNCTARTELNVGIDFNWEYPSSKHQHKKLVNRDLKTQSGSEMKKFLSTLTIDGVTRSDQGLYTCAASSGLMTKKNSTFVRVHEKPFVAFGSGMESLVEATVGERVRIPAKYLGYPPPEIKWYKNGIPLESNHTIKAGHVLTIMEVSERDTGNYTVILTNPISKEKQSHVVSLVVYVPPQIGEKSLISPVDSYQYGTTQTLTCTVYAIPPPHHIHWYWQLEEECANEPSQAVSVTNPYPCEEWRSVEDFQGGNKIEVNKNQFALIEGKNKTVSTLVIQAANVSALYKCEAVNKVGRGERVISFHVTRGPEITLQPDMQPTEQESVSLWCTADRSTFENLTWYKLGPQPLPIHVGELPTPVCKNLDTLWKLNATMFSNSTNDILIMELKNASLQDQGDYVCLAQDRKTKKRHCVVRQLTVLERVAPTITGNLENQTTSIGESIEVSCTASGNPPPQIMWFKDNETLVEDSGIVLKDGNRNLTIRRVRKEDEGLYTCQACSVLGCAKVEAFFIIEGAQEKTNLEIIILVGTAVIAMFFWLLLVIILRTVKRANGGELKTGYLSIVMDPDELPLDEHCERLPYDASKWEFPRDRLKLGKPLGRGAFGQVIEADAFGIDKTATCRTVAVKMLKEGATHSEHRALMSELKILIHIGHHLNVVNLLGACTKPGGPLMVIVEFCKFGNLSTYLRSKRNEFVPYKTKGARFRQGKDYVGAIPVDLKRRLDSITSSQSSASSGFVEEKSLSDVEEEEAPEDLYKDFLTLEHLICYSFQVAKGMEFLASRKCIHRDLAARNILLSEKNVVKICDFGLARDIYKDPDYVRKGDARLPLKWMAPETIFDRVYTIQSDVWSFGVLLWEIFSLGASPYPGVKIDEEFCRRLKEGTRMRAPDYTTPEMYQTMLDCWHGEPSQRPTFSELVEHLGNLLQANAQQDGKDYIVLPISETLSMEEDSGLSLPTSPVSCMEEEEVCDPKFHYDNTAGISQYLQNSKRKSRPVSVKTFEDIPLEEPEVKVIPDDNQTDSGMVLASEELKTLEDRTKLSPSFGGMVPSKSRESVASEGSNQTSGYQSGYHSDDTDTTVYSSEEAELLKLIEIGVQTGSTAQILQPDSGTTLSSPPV
# Sequence of PDGFRβ (P09619 33-1106): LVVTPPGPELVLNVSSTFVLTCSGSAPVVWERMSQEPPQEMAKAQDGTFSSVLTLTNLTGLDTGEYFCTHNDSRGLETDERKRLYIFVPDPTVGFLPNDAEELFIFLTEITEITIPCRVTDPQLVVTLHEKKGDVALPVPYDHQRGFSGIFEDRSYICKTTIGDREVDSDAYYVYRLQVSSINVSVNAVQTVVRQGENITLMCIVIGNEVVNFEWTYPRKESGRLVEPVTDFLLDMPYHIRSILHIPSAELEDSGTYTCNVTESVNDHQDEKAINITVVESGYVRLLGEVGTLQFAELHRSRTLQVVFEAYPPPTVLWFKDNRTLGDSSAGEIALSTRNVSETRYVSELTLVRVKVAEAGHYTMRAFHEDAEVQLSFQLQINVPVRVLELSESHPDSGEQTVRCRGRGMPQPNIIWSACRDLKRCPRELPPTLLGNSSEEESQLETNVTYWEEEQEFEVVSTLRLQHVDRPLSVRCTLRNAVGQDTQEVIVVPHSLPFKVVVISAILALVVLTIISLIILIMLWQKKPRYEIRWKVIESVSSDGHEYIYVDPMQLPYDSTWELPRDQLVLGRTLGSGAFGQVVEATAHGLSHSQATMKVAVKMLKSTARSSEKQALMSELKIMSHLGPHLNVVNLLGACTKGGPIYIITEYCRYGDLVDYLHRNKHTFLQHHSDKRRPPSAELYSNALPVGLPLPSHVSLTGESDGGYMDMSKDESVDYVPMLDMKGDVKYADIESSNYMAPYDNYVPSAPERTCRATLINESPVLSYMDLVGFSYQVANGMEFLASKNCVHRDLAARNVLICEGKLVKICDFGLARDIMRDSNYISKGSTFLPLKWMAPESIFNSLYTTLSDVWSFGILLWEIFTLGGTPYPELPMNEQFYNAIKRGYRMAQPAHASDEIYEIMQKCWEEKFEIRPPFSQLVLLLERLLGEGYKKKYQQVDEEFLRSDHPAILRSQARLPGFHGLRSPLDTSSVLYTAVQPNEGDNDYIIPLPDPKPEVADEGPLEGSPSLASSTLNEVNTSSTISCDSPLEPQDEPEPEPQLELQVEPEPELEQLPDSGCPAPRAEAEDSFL
# Sequence of c-Kit (P10721 26-976): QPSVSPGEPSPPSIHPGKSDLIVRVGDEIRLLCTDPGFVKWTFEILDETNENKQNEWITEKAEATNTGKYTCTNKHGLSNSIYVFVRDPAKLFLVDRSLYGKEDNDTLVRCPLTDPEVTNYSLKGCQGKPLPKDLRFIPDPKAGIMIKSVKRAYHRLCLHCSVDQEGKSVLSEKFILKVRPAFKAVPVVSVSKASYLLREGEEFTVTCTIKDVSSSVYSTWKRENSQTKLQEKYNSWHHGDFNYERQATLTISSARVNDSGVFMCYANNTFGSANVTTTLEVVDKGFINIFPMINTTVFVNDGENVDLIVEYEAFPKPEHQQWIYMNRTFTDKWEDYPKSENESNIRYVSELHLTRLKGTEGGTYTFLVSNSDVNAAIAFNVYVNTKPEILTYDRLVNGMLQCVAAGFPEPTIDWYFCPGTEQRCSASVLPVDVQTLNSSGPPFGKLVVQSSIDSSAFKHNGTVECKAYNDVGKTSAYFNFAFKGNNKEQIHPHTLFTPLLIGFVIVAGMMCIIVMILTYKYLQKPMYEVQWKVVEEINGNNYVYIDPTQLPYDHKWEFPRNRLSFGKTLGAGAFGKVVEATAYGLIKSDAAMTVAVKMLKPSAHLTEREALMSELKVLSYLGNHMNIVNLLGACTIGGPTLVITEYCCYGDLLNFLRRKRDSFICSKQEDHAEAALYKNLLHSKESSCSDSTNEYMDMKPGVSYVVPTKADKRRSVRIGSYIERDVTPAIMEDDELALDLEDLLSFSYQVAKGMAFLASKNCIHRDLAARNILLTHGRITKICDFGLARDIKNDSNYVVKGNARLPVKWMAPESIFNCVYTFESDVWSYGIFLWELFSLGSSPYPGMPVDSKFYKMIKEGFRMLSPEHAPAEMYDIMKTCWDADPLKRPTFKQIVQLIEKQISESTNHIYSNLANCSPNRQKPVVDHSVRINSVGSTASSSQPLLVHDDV
# Sequence of EGFR (P00533 25-1210): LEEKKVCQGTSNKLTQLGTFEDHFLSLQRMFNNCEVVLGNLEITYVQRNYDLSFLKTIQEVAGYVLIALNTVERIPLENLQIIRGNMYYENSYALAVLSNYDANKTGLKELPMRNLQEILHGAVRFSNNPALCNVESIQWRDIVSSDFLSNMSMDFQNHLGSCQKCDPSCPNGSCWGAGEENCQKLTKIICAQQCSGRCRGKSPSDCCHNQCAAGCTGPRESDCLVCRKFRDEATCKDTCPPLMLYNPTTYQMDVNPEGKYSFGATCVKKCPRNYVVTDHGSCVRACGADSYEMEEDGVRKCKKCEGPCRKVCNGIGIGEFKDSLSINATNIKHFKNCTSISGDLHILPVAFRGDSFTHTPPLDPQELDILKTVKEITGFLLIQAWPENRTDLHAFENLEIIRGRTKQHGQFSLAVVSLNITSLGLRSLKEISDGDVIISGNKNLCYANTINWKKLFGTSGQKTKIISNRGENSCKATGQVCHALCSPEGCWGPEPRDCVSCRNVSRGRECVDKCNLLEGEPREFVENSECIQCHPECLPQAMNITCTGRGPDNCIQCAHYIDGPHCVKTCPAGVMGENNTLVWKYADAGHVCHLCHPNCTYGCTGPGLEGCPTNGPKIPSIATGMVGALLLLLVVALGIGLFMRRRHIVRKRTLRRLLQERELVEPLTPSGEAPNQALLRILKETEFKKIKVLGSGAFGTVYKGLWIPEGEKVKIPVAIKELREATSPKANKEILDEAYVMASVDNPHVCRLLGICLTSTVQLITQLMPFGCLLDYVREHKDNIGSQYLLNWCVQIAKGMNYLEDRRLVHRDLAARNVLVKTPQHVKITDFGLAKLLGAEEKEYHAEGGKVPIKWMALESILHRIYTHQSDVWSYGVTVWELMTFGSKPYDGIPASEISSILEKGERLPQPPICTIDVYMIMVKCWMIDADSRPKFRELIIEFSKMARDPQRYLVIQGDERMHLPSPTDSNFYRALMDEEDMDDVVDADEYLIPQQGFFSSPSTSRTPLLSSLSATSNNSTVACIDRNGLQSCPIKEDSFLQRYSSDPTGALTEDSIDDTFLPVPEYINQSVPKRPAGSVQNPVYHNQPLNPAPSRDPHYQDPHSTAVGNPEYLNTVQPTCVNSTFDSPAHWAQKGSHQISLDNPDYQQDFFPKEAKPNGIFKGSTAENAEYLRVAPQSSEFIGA
compound,measurement,setting,value
"Cc1ccc(NC(=O)c2ccc3c(c2)CC[C@@H]3N2CCN(C)CC2)cc1C#Cc1cnc2ccc(Cl)nn12 [CT-721, (S)-N-(3-((6-chloroimidazo[1,2-b]pyridazin-3-yl)ethynyl)-4-methylphenyl)-1-(4-methylpiperazin-1-yl)-2,3-dihydro-1H-indene-5-carboxamide]",phosphorylation of Crkl,phosphorylation of Crkl,significantly inhibited
same,Bcr-Abl and ERK phosphorylation in tumor,[1],almost complete inhibition
same,IC50,EGFR,0.13 µM
same,IC50,SMMC-7721,1 to 10 µM
same,IC50,MV-4-11,0.232 ± 0.055 µM
same,IC50,HL-60,1 to 10 µM
same,tumor growth inhibition,"K562 xenograft; K562 xenograft, 5 mg/kg PO QD",51.4%
same,tumor growth inhibition,"K562 xenograft; K562 xenograft, 15 mg/kg PO QD, 12 days",76%
same,"mice completely cured, tumors disappeared completely","K562 xenograft; K562 xenograft, 45 mg/kg PO QD, 9 days, p < 0.01",90%
same,body weight of xenograft mice,"K562 xenograft; K562 xenograft, 5, 15 and 45 mg/kg",without causing significant bodyweight loss
same,AUC(0-inf),[2],5420 ng·h/mL
same,Cmax,[2],303 ng/mL
same,Tmax,[2],6.67 h
same,half-life,[2],8.83 h
same,IC50,c-Kit,0.0092 µM
same,IC50,Ba/F3-Bcr-abl^T315I,0.0185 ± 0.012 µM
same,IC50,Ba/F3-Bcr-abl^WT,0.0016 ± 0.0003 µM
same,IC50,PDGFRβ,0.106 µM
same,IC50,MKN-45,1 to 10 µM
same,IC50,Human PBMC,1 to 10 µM
same,IC50,VEGFR2,0.0489 µM
same,Ki,Abl enzyme [3],0.0073 µM
same,Ki',Abl enzyme [3]; enzyme-ATP complex,0.775 µM
same,IC50,Abl (T315I),0.065 ± 0.0062 µM
same,IC50,Kasumi-1,0.053 ± 0.006 µM
same,cell cycle arrest,K562 cells [4],pronounced G0/G1 phase arrest
same,koff,Abl enzyme [5],5.37e-05 s⁻¹
same,IC50,"Abl enzyme [5]; IC50 for Abl kinase, Normal (no preincubation, 0 min)",0.0121 µM
same,decrease of IC50 after preincubation,"Abl enzyme [5]; from 12.1 nM to 1.3 nM, 120 min",9 fold
same,late-phase apoptosis,K562 cells [6],late-phase apoptosis was also observed
same,IC50,Abl (WT),0.0213 ± 0.0011 µM
same,tumor growth,KU812 xenograft; after 5 days,notably inhibited with partial regression observed
same,treated mice with complete tumor regression,KU812 xenograft; after 8 days,50%
same,treated mice with complete tumor regression,KU812 xenograft; after 18 days,80%
same,body weight of xenograft mice,KU812 xenograft; compared to the vehicle group,no significant body weight loss
same,phosphorylation of Bcr-Abl kinase,[7]; 10 nM,significantly suppressed
same,phosphorylation of Bcr-Abl kinase,[7]; 100 nM,totally blocked
same,duration of blockage of phosphorylation of Bcr-Abl and Crkl,"[7]; time course, 100 nM",at least 24 hours
same,IC50,[8],> 10 µM
same,levels of phosphorylated ERK1/2 and STAT5,[9],dose-dependently repressed
same,IC50,PC-3,1 to 10 µM
same,concentration at 2 h,[10],254 ng/mL
